These results are taken from ChEMBL document CHEMBL1177865, “Synthesis and anticancer activity of some novel 2-substituted benzimidazole derivatives” (Eur J Med Chem, 2010).

In brackets after ≈: the same amount, converted by molar mass.

As usually defined, the IC50 is the concentration needed to halve the response being measured. Read a low IC50 as higher potency. The term IC90 denotes the point of the concentration-response curve where the effect stands at 90%. A lower IC90 goes with an effect from little substance.

Holding throughout (type): functional, cell-based
One experiment concerns HepG2. As to the kind of experiment: Cytotoxicity against human HepG2 cells after 48 hrs by sulforhodamine B assay. The settings on record: HepG2, 48 h. In outline: (§1)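 Cells seeded at 10^4 per well and allowed to attach for 24 h, then exposed to compound at 0, 1, 2.5, 5 and 10 μg/ml, triplicate wells per dose, 48 h at 37 °C, 5% CO2. Fixed, stained with sulforhodamine B, excess dye removed with acetic acid, bound dye dissolved in Tris EDTA, absorbance read. IC50 (μg/ml, 50% survival reduction) taken from triplicate dose–response curves.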
Background: Sulforhodamine B stains cellular protein and so reports cell mass.

The next experiment has as its system MCF7. As to the kind of experiment: Cytotoxicity against human MCF7 cells after 48 hrs by sulforhodamine B assay. The settings on record: MCF7, 48 h. In outline:
as §1

The next experiment concerns HCT-116. As to the kind of experiment: Cytotoxicity against human HCT116 cells after 48 hrs by sulforhodamine B assay. The settings on record: HCT-116, 48 h. In outline:
as §1

Turning to `COc1ccccc1C1=CS/C(=C(\C#N)c2nc3cc(C(=O)O)ccc3[nH]2)N1c1ccc(Br)cc1`, the IC50 came to 3.16 µg/mL (≈ 5.79 µM) in the experiment with HepG2, 2.85 µg/mL (≈ 5.23 µM) with MCF7 and 3.75 µg/mL (≈ 6.88 µM) in the experiment on HCT-116. The IC90 in the experiment with HepG2 came to 9.31 µg/mL (≈ 17.1 µM); in the experiment on MCF7, 13.2 µg/mL (≈ 24.3 µM); in the experiment on HCT-116, 12.1 µg/mL (≈ 22.1 µM).

As to `Nc1c(-c2nc3cc(C(=O)O)ccc3[nH]2)sc(=S)n1Cc1ccccc1`, the IC50 in the experiment with HepG2 was 0.55 µg/mL (≈ 1.44 µM); in the experiment on MCF7 it was 3.51 µg/mL (≈ 9.18 µM); in the experiment on HCT-116 it was 4.23 µg/mL (≈ 11.1 µM). Moreover, the concentration for an effect of 90% (IC90) amounted to 7.53 µg/mL (≈ 19.7 µM) with HepG2, 14.1 µg/mL (≈ 36.8 µM) with MCF7 and 14 µg/mL (≈ 36.7 µM) in the experiment with HCT-116.

As to `N#C/C(=C\c1ccc(F)cc1)c1nc2cc(Cl)ccc2[nH]1`, the figures for the IC50 with HepG2, with MCF7 and in the experiment on HCT-116 were 0.55 µg/mL (≈ 1.85 µM), 3.41 µg/mL (≈ 11.5 µM) and 8.4 µg/mL (≈ 28.2 µM), respectively. Moreover, the IC90 in the experiment on HepG2 turned out to be 7.62 µg/mL (≈ 25.6 µM); in the experiment on MCF7, 13.3 µg/mL (≈ 44.8 µM); in the experiment on HCT-116, 14.8 µg/mL (≈ 49.8 µM).

With `N#CC(=C1CCCCC1)c1nc2cc(C(=O)O)ccc2[nH]1`, the half-inhibitory concentration (IC50) in the experiment with HepG2 stood at 1.65 µg/mL (≈ 5.87 µM); in the experiment on MCF7 it was 2.15 µg/mL (≈ 7.64 µM); in the experiment with HCT-116, 8.25 µg/mL (≈ 29.3 µM). Besides, the IC90 in the experiment with HepG2 stood at 8.61 µg/mL (≈ 30.6 µM); in the experiment with MCF7, 11.7 µg/mL (≈ 41.6 µM); with HCT-116 it was 14.2 µg/mL (≈ 50.4 µM).

In the case of `N#C/C(=C1\SCC(=O)N1c1ccccc1)c1nc2cc(Cl)ccc2[nH]1`, the results for the IC50 in the experiment with HepG2, in the experiment on MCF7 and with HCT-116 were 0.93 µg/mL (≈ 2.54 µM), 2.83 µg/mL (≈ 7.71 µM) and 3.72 µg/mL (≈ 10.1 µM), respectively. The values for the IC90 in the experiment on HepG2, in the experiment with MCF7 and in the experiment on HCT-116 were 7.89 µg/mL (≈ 21.5 µM), 12.6 µg/mL (≈ 34.4 µM) and 12 µg/mL (≈ 32.8 µM), respectively.

As to `N#C/C(=C1\SCCCN1c1ccccc1)c1nc2cc(C(=O)O)ccc2[nH]1`, the results for the IC50 in the experiment with HepG2, in the experiment with MCF7 and in the experiment with HCT-116 were 1.87 µg/mL (≈ 4.97 µM), 4.04 µg/mL (≈ 10.7 µM) and 9.39 µg/mL (≈ 24.9 µM), respectively. Besides, the IC90 in the experiment on HepG2 was 8.8 µg/mL (≈ 23.4 µM); with MCF7, 15 µg/mL (≈ 39.9 µM); with HCT-116, 14.7 µg/mL (≈ 39.1 µM).

With `N#C/C(=C1\SC(=O)CN1C1CCCCC1)c1nc2cc(C(=O)O)ccc2[nH]1`, the figures for the IC50 in the experiment with HepG2, in the experiment with MCF7 and in the experiment on HCT-116 were 1.35 µg/mL (≈ 3.53 µM), 3.83 µg/mL (≈ 10 µM) and 5.52 µg/mL (≈ 14.4 µM), respectively. Besides, the values for the IC90 in the experiment on HepG2, with MCF7 and in the experiment on HCT-116 were 9.15 µg/mL (≈ 23.9 µM), 15 µg/mL (≈ 39.3 µM) and 14.1 µg/mL (≈ 36.9 µM), respectively.

Turning to `COc1cccc2c1C(=O)c1c(O)c3c(c(O)c1C2=O)C[C@@](O)(C(=O)CO)C[C@@H]3O[C@H]1C[C@H](N)[C@H](O)[C@H](C)O1` [DOXORUBICIN], the IC50 was determined as 0.59 µg/mL (≈ 1.09 µM) in the experiment on HepG2 and 0.65 µg/mL (≈ 1.2 µM) with HCT-116. Also, the figures for the IC90 in the experiment on HepG2, in the experiment on MCF7 and in the experiment on HCT-116 were 6.82 µg/mL (≈ 12.5 µM), 8.77 µg/mL (≈ 16.1 µM) and 7.32 µg/mL (≈ 13.5 µM), respectively.
